In the M2OR odorant receptor database:

What was measured:
Details in all cases: stereoisomer not certain
OR10J5 (Homo sapiens) = molecular target: T1, OR10J5 (Homo sapiens) (UniProt Q8NHC4)
T1 sequence (whole entry): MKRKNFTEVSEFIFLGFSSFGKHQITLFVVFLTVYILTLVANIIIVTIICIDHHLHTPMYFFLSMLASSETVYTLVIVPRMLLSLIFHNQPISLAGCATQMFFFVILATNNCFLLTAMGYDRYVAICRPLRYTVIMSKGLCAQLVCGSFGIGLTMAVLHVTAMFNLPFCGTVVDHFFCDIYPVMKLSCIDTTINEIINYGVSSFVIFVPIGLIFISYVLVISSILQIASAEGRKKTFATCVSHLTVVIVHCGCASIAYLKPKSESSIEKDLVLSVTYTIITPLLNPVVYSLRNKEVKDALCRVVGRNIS
In short: (§1)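 Each entry records the cell line, G-protein, co-transfected protein and tags used. Methods varied with the source, often transient luciferase assays in mammalian cell lines. A receptor–molecule pair is called responsive (active) if the original authors judged its signal statistically different from baseline and non-responsive (inactive) otherwise.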

OR10G2 (Homo sapiens) = molecular target: T2, OR10G2 (Homo sapiens) (UniProt Q8NGC3)
T2 sequence (whole entry): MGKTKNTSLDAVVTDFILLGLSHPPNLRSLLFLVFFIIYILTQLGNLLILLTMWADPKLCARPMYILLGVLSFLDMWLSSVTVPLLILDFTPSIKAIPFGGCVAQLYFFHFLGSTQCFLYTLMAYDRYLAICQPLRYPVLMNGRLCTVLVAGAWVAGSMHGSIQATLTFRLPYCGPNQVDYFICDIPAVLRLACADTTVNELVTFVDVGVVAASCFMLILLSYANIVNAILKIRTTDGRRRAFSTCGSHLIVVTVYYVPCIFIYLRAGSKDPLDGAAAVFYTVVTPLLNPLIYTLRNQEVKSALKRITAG
In short: as §1

OR10G3 (Homo sapiens) = molecular target: T3, OR10G3 (Homo sapiens) (UniProt Q8NGC4)
T3 sequence (whole entry): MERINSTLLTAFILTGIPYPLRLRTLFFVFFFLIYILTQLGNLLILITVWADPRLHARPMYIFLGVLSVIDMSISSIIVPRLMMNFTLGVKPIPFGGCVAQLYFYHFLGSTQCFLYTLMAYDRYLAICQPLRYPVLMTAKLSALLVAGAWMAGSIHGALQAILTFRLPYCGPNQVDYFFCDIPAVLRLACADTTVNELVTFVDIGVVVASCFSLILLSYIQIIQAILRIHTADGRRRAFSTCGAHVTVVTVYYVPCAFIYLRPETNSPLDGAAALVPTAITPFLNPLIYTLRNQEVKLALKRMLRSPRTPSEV
In short: as §1

OR10G4 (Homo sapiens) = molecular target: T4, OR10G4 (Homo sapiens) (UniProt Q8NGN3)
T4 sequence (whole entry): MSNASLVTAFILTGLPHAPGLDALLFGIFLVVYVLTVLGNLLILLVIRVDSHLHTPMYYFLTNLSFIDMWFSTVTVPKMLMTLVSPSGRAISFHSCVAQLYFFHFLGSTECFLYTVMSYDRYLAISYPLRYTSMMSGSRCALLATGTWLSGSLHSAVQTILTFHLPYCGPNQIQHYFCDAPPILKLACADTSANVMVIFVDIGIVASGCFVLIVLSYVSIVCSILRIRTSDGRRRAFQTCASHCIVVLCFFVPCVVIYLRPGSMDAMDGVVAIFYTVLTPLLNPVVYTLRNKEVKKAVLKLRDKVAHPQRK
In short: as §1

OR10G6 (Homo sapiens) = molecular target: T5, OR10G6 (Homo sapiens) (UniProt Q8NH81)
T5 sequence (whole entry): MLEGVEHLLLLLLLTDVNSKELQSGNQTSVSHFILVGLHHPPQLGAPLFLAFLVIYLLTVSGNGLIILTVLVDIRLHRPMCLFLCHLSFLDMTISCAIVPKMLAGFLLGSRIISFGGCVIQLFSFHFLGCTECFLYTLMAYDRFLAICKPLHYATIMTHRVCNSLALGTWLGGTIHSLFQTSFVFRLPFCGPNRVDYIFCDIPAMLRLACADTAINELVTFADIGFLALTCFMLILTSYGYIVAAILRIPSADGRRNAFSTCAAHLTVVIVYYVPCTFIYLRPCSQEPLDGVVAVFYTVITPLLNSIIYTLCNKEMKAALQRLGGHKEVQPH
In short: as §1

OR10G7 (Homo sapiens) = molecular target: T6, OR10G7 (Homo sapiens) (UniProt Q8NGN6)
T6 sequence (whole entry): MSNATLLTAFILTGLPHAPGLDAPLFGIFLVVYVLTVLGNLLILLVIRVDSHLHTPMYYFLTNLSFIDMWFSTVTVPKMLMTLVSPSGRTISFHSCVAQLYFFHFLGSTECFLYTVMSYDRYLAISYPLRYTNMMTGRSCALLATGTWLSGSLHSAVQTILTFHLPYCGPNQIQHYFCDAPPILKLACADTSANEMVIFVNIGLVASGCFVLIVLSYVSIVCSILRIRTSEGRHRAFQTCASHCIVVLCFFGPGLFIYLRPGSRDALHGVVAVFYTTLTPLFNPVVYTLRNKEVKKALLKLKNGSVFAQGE
In short: as §1

OR10G8 (Homo sapiens) = molecular target: T7, OR10G8 (Homo sapiens) (UniProt Q8NGN5)
T7 sequence (whole entry): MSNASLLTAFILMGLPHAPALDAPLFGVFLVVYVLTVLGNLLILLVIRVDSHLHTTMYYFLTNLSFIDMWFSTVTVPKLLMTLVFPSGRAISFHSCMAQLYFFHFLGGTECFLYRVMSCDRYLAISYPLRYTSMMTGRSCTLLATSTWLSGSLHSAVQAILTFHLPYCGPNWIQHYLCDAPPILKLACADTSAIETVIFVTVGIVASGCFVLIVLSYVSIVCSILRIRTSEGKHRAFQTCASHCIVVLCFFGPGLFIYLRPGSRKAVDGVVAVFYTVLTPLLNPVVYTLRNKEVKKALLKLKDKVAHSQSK
In short: as §1

OR10G9 (Homo sapiens) = molecular target: T8, OR10G9 (Homo sapiens) (UniProt Q8NGN4)
T8 sequence (whole entry): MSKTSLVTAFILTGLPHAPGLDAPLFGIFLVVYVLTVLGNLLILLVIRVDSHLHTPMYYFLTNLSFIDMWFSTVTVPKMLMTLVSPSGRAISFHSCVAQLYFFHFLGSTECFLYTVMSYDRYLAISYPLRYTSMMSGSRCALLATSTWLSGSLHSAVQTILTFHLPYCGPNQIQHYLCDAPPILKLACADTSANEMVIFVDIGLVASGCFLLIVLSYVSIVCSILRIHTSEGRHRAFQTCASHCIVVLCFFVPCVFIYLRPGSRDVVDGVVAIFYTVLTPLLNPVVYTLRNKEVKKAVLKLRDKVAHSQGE
In short: as §1

OR10H1 (Homo sapiens) = molecular target: T9, OR10H1 (Homo sapiens) (UniProt Q9Y4A9)
T9 sequence (whole entry): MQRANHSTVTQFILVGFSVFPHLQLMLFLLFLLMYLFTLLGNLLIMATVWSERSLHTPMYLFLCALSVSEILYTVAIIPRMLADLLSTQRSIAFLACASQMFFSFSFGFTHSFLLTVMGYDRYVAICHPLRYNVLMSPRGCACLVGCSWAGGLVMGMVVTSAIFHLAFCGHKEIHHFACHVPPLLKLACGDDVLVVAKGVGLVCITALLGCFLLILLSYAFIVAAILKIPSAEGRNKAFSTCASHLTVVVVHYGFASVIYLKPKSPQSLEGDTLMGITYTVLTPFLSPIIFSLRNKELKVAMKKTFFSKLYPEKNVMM
In short: as §1

OR10H2 (Homo sapiens) = molecular target: T10, OR10H2 (Homo sapiens) (UniProt O60403)
T10 sequence (whole entry): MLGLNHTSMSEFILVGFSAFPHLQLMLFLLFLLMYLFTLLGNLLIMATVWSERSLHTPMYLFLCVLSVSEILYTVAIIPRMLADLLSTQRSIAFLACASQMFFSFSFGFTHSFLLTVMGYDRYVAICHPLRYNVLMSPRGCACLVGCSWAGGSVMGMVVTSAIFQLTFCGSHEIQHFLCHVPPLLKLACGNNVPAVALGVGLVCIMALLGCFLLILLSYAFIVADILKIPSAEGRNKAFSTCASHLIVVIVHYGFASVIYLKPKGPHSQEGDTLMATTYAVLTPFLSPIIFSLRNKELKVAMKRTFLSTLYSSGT
In short: as §1

OR10H3 (Homo sapiens) = molecular target: T11, OR10H3 (Homo sapiens) (UniProt O60404)
T11 sequence (whole entry): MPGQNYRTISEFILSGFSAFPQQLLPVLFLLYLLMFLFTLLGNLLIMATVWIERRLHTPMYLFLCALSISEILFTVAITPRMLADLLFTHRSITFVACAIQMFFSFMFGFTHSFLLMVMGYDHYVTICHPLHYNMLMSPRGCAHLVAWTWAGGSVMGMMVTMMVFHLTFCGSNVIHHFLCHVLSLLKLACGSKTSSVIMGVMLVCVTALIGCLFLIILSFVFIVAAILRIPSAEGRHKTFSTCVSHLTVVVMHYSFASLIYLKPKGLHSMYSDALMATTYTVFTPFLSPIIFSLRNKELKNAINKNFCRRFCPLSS
In short: as §1

OR10H4 (Homo sapiens) = molecular target: T12, OR10H4 (Homo sapiens) (UniProt Q8NGA5)
T12 sequence (whole entry): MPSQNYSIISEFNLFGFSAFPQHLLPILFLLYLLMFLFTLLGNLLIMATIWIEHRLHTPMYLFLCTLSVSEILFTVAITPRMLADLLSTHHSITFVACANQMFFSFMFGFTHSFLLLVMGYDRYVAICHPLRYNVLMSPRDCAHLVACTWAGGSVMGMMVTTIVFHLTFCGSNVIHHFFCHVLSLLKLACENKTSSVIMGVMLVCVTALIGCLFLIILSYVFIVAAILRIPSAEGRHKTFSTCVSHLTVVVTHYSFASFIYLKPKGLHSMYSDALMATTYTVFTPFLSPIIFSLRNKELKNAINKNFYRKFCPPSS
In short: as §1

OR10H5 (Homo sapiens) = molecular target: T13, OR10H5 (Homo sapiens) (UniProt Q8NGA6)
T13 sequence (whole entry): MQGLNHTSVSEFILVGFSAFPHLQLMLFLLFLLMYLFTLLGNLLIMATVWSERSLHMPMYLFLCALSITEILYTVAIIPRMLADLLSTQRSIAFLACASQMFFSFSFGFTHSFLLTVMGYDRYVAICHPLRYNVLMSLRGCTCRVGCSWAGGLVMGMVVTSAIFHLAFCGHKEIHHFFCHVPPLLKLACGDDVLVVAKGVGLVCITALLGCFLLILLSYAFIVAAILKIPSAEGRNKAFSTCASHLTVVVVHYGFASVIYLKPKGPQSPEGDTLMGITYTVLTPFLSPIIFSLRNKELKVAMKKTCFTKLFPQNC
In short: as §1

OR10J1 (Homo sapiens) = molecular target: T14, OR10J1 (Homo sapiens) (UniProt P30954)
T14 sequence (whole entry): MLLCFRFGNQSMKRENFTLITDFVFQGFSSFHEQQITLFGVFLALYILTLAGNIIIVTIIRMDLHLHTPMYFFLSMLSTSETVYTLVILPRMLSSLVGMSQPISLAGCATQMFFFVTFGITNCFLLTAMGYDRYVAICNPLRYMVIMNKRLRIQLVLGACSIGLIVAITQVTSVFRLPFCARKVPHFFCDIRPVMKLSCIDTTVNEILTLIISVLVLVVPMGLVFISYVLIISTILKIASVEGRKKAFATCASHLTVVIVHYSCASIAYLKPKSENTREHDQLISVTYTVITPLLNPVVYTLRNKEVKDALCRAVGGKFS
In short: as §1

OR10J3 (Homo sapiens) = molecular target: T15, OR10J3 (Homo sapiens) (UniProt Q5JRS4)
T15 sequence (whole entry): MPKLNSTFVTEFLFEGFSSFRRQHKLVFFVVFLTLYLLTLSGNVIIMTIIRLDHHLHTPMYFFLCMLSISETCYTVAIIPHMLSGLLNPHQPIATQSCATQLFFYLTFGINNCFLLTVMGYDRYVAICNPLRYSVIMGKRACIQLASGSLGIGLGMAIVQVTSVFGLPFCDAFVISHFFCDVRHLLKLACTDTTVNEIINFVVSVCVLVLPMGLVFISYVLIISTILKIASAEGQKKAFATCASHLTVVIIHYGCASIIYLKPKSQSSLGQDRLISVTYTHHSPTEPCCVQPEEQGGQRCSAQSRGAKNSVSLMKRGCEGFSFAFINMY
In short: as §1

OR10K1 (Homo sapiens) = molecular target: T16, OR10K1 (Homo sapiens) (UniProt Q8NGX5)
T16 sequence (whole entry): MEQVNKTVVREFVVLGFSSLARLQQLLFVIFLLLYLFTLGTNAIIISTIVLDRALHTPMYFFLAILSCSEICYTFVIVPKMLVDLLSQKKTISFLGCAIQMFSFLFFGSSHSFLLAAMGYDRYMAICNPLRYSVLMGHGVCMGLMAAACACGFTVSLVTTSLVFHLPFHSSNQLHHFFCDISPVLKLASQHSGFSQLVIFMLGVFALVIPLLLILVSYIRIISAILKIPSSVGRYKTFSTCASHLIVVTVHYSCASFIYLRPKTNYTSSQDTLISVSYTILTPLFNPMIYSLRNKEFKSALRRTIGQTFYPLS
In short: as §1

OR10P1 (Homo sapiens) = molecular target: T17, OR10P1 (Homo sapiens) (UniProt Q8NGE3)
T17 sequence (whole entry): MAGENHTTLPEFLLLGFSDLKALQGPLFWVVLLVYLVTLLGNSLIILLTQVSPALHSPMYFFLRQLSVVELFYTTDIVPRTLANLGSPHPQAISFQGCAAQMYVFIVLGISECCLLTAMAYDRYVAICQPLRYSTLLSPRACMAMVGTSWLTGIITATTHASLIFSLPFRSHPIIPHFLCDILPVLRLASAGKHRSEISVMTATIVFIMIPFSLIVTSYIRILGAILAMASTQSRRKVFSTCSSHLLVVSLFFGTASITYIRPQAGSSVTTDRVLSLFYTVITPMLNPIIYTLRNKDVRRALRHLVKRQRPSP
In short: as §1

OR10Q1 (Homo sapiens) = molecular target: T18, OR10Q1 (Homo sapiens) (UniProt Q8NGQ4)
T18 sequence (whole entry): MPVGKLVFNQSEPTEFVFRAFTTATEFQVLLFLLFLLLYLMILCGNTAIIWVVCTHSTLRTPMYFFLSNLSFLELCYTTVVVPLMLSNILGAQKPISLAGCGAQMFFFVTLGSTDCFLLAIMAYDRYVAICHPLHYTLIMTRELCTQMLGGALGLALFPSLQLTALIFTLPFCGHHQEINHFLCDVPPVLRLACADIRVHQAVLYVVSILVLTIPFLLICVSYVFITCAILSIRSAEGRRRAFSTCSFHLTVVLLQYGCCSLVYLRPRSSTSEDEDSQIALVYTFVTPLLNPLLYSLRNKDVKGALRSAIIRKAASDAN
In short: as §1

Measured: odorant receptor agonist call

CCCCCCCCCO
inactive: OR10J5 (Homo sapiens)

CC(=O)OCC=C(C)C
inactive: OR10J5 (Homo sapiens)

CCC1OC(=O)C(O)=C1C (stereo not given)
inactive: all assays above
